# Published values gathered from unrelated publications.
# Protocols differ between the studies behind these lines.
# Target: Tyrosine-protein kinase Fer (FER, Homo sapiens, UniProt P16591)
Structure (SMILES),read-out,action,technique,tested at,endpoint,result
COc1ncccc1-c1cnn2ccc(N3CCN(C(=O)OC(C)C)CC3)nc12,binding,,competition with immobilised ligand,1 µM,remaining binding,100%
Nc1ncc(-c2nc(N3CCOCC3)nc(N3CCOCC3)n2)c(C(F)F)n1,binding,,competition with immobilised ligand,10 µM,remaining binding,67%
C#Cc1n[nH]c2c(-c3cn([C@@H](C)c4ccccn4)c(=O)[nH]c3=O)cc(F)cc12,enzyme activity,inhibitor,,0.1 µM,inhibition,3.7%
Cn1cc(-c2cc(F)cc(N3CCn4c(cc5c4CCCC5)C3=O)c2CO)cc(Nc2ccc(N3CCN(C4COC4)CC3)cn2)c1=O,enzyme activity,inhibitor,,0.1 µM,inhibition,10%
C#Cc1n[nH]c2c(-c3cn([C@@H](C)c4ccccc4)c(=O)[nH]c3=O)cc(F)cc12,enzyme activity,inhibitor,,0.1 µM,inhibition,1.5%
Cn1cncc1[C@@](O)(COc1ccc(C#N)cc1-c1ccc(OC(F)(F)F)cc1)c1ccc(C#N)cc1,cell-free assay,,competition with immobilised ligand,1 µM,remaining binding,100%
Cn1cc(-c2cccc(N3CCc4c(sc5c4CC(C)(C)C5)C3=O)c2CO)cc(Nc2ccncn2)c1=O,enzyme activity,inhibitor,,1 µM,inhibition,9%
CC(C)(C)c1cc(C=C(C#N)C#N)cc(Br)c1O,enzyme activity,inhibitor,,0.5 µM,remaining activity,100%
COc1cc(Nc2ncc(F)c(Nc3ccc4c(n3)NC(=O)C(C)(C)O4)n2)cc(OC)c1OC,binding,,competition with immobilised ligand,10 µM,inhibition,78%
CCn1cnc2c(Nc3cccc(Cl)c3)nc(N[C@H]3CCCC[C@H]3N)nc21,enzyme activity,inhibitor,,0.5 µM,remaining activity,86.8%
Cc1nn(C)cc1-c1nc2c(N3CCN(Cc4ccc(Cl)cc4)CC3)c(Cl)cnc2[nH]1,binding,,competition with immobilised ligand,1 µM,remaining binding,100%
